Measured values as given in ChEMBL document CHEMBL1629485, “Lead identification of conformationally restricted β-lactam type combretastatin analogues: synthesis, antiproliferative activity and tubulin targeting effects” (Eur J Med Chem, 2010).

Tests used:
MCF7 = assay: Antiproliferative activity against human MCF7 cells expressing estrogen receptor after 72 hrs by MTT assay; type: functional, cell-based; conditions: MCF7, 72 h
MDA-MB-231 [1] = assay: Cell cycle arrest in estrogen receptor deficient human MDA-MB-231 cells assessed as accumulation at sub-G1 phase at 1 uM after 72 hrs using propidium iodide staining by flow cytometry relative to control; type: functional
Summary of the method: (§1)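 MDA-MB-231 cells in DMEM with 10% FBS and 2 mM L-glutamine, seeded at 18 × 10⁴ cells/mL. Exposed to test agent at the stated final concentration, or to 1% (v/v) ethanol vehicle, for 24, 48 or 72 h. Harvested by scraping and centrifugation, then RNase A treatment and propidium iodide DNA staining for at least 30 min at 37 °C. 10,000 cells per sample read at 488 nm by flow cytometry; mean ± SD of three experiments.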

MDA-MB-231 [2] = assay: Cell cycle arrest in estrogen receptor deficient human MDA-MB-231 cells assessed as accumulation at sub-G1 phase at 100 nM after 48 hrs using propidium iodide staining by flow cytometry relative to control; type: functional; summary of the method: as §1

`COc1ccc(C2CC(=O)N2c2cc(OC)c(OC)c(OC)c2)cc1O` (stereo not drawn) was tested, and the IC50 (MCF7) was 17 nM, the Activity (MDA-MB-231 [1]) was 50.53% and the Activity (MDA-MB-231 [2]) was 37.5%.
